Laboratory results published in ChEMBL document CHEMBL4376807, “Hydroxamic Acid Derivatives of β-Carboline/Hydroxycinnamic Acid Hybrids Inducing Apoptosis and Autophagy through the PI3K/Akt/mTOR Pathways” (J Nat Prod, 2019).
Calls of active or inactive are those of the source. The rule behind the calls is not given here.

Key:
SMMC-7721 = experiment: Antiproliferative activity against human SMMC7721 cells after 72 hrs by MTT assay; assay type: functional, cell-based; details: SMMC-7721, 72 h
Bel-7402 [1] = experiment: Antiproliferative activity against human Bel7402 cells after 72 hrs by MTT assay; assay type: functional, cell-based; details: Bel-7402, 72 h
Histone deacetylase 1 = Histone deacetylase 1 (Homo sapiens, UniProt Q13547); experiment: Inhibition of HDAC1 (unknown origin) using Boc-Lys (Ac)-AMC as substrate incubated for 60 mins by fluorimetric assay
Histone deacetylase 1, sequence (Q13547 whole entry): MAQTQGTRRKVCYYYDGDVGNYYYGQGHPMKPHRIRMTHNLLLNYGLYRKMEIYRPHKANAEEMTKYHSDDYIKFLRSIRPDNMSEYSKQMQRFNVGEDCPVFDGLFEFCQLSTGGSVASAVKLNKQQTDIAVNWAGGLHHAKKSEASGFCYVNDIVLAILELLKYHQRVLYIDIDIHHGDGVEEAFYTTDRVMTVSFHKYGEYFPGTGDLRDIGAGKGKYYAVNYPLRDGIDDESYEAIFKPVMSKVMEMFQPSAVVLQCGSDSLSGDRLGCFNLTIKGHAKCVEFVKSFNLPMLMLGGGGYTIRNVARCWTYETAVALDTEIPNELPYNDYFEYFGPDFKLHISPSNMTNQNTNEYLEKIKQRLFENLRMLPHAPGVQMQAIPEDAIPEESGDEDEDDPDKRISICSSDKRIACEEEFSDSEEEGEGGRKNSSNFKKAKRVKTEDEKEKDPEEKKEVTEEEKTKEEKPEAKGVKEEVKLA

Histone deacetylase 3 = Histone deacetylase 3 (Homo sapiens, UniProt O15379); experiment: Inhibition of human HDAC3 using Boc-Lys (Ac)-AMC as substrate incubated for 60 mins by fluorimetric assay
Histone deacetylase 3, sequence (O15379 whole entry): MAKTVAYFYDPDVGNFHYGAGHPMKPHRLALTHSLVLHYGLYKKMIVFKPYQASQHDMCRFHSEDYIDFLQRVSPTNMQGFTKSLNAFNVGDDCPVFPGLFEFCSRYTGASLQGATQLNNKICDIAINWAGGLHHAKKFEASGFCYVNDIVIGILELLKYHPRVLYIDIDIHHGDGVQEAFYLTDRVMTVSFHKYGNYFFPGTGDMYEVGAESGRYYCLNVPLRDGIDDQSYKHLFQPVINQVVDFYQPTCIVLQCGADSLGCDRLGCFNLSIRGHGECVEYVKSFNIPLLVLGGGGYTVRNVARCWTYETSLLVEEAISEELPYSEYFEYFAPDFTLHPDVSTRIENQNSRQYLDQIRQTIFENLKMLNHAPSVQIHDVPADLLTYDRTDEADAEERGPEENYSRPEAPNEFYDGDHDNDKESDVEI

[2] = molecular target: T1, Protein deacetylase HDAC6 (Homo sapiens, UniProt Q9UBN7); experiment: Inhibition of human HDAC6 using Boc-Lys (Ac)-AMC as substrate incubated for 60 mins by fluorimetric assay
T1 sequence (Q9UBN7 whole entry): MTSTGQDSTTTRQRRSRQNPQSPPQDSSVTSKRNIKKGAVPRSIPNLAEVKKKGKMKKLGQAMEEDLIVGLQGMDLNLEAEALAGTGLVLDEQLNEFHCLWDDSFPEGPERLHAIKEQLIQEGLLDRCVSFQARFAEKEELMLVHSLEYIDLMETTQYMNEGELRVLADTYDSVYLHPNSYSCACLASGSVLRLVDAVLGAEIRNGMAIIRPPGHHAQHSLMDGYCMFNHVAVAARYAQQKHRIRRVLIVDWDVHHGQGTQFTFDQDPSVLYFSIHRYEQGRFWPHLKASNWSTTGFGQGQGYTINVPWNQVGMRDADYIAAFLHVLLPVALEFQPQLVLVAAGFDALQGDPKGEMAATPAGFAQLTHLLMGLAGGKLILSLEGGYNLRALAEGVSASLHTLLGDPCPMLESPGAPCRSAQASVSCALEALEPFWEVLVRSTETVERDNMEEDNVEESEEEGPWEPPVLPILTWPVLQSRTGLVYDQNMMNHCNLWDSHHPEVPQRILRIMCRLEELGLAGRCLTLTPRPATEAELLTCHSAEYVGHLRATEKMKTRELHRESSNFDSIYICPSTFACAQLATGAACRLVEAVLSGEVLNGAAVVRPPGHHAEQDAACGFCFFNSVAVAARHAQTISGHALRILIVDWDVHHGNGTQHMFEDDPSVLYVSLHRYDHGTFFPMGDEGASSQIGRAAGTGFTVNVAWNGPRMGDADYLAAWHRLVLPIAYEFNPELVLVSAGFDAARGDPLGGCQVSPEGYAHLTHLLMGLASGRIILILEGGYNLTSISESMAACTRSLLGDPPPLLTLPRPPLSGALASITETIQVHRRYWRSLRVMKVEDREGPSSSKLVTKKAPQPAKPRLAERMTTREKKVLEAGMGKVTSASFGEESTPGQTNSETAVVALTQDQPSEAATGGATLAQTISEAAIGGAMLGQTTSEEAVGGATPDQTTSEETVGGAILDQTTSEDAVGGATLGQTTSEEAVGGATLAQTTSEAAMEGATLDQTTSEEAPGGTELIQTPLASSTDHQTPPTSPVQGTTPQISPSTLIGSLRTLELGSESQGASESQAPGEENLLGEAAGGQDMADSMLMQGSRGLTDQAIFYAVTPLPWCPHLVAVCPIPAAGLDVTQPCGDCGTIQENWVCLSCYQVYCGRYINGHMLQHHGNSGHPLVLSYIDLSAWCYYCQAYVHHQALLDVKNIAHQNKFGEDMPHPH

Histone deacetylase 8 = molecular target: T2, Histone deacetylase 8 (Homo sapiens, UniProt Q9BY41); experiment: Inhibition of human HDAC8 using Boc-Lys (Ac)-AMC as substrate incubated for 60 mins by fluorimetric assay
T2 sequence (Q9BY41 whole entry): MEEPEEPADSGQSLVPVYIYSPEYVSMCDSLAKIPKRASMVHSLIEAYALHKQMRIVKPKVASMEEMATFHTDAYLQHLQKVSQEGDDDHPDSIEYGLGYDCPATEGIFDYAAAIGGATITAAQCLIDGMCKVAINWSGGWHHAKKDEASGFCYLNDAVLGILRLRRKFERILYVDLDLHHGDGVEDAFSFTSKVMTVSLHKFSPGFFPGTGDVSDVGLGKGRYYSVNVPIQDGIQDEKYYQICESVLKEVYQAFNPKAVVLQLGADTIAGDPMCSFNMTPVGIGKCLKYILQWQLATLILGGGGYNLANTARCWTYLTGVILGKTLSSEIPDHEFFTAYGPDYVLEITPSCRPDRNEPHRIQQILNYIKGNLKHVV

[3] = molecular target: Histone deacetylase (Homo sapiens) (UniProt Q13547+O15379+Q9UBN7+Q92769+Q9UQL6+Q8WUI4+Q9BY41+Q96DB2+P56524+Q9UKV0+Q969S8); experiment: Inhibition of HDAC in human Bel7402 cells assessed as increase in acetylated alpha-tubulin expression incubated for 72 hrs by Western blot analysis; assay type: cell-based
In short: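 Bel7402 cells exposed to vehicle or compound (1.0 and 3.0 μM) for 72 h, with SAHA 5.0 μM as reference. Lysates (0.05 mg/lane) run on 12% SDS-PAGE and transferred to nitrocellulose. Probed with anti-acetyl-H3 and anti-acetyl-α-tubulin, HRP secondary, chemiluminescence. Quantified from three separate assays, mean ± SD.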

Bel-7402 [4] = experiment: Induction of apoptosis in human Bel7402 cells assessed as increase in cleaved PARP level at 1 uM after 72 hrs by Western blot analysis; assay type: functional, cell-based
In short: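 Subconfluent Bel7402 cells (1.5 × 10^5/mL) exposed to vehicle or compound for 72 h, then lysed. Lysates (0.05 mg/lane) run on 12% SDS-PAGE, transferred to nitrocellulose, blocked in 5% nonfat milk. Probed for Bax, Bcl-2, cleaved caspase-3 and cleaved PARP, with HRP secondary and chemiluminescence. Levels normalized to β-actin; three separate assays, mean ± SD.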

Bel-7402 [5] = experiment: Induction of autophagy in human Bel7402 cells assessed as accumulation of autophagic vacuoles at 1 uM after 24 hrs by acridine orange staining based fluorescence microscopic method; assay type: functional, cell-based
In short: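 Bel7402 cells (10 000) cultured overnight, then exposed to compound at 1.0 or 5.0 μM, or vehicle. Stained with 1 mg/mL acridine orange for 15−20 min, then dye removed. Red versus green fluorescence viewed by fluorescence microscopy at 400×. Representative images from three independent experiments.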

Bel-7402 [6] = experiment: Induction of autophagy in human Bel7402 cells assessed as upregulation of LC3-2 level at 5 uM after 24 to 72 hrs by Western blot analysis; assay type: functional, cell-based
In short: (§1)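 Bel7402 cells (1.5 × 10^5/mL) exposed to compound at indicated doses, or vehicle, for 24 or 72 h. Lysates (0.05 mg/lane) separated on 12% SDS-PAGE, blotted to nitrocellulose, blocked in 5% milk. Probed with anti-LC3, anti-p62 and anti-beclin-1, HRP secondary, chemiluminescent detection. Levels quantified relative to β-actin; three separate assays, mean ± SD.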

Bel-7402 [7] = experiment: Induction of autophagy in human Bel7402 cells assessed as upregulation of Beclin1 level at 1 to 5 uM after 24 to 72 hrs by Western blot analysis; assay type: functional, cell-based; in short: as §1

COc1ccc(-c2nc(NCCCOc3ccc(/C=C/C(=O)NO)cc3OC)cc3c2[nH]c2ccccc23)cc1
IC50 (SMMC-7721): 2900 nM | IC50 (Bel-7402 [1]): 1000 nM | IC50 (Histone deacetylase 1): 27 nM | IC50 (Histone deacetylase 3): 148 nM | IC50 [2]: 13 nM | IC50 (Histone deacetylase 8): > 1000 nM | inhibition [3]: Dose-dependent effect | Activity (Bel-7402 [4]): Active | Activity (Bel-7402 [5]): Active | Activity (Bel-7402 [6]): Active | Activity (Bel-7402 [7]): Active
